Source: PubChem BioAssay (several laboratories)
Rows were chosen to be rich in hits. Some 9.6% of all compounds tested hit in one or more screens of this group.
TNAP act hi DEA: increases human TNAP activity under high phosphate acceptor concentration; 200,000 tested, under 10 active; activation factor at 20 µM; P05186; AID 1136; purified TNAP, CDP-star luminescence, 1 M DEA, 30 min; active compounds read high; 0 = EDTA background, 1 = DMSO-only activity;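 active means activation factor at least 2 at 20 µM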
Target sequence (P05186 whole entry, looked up): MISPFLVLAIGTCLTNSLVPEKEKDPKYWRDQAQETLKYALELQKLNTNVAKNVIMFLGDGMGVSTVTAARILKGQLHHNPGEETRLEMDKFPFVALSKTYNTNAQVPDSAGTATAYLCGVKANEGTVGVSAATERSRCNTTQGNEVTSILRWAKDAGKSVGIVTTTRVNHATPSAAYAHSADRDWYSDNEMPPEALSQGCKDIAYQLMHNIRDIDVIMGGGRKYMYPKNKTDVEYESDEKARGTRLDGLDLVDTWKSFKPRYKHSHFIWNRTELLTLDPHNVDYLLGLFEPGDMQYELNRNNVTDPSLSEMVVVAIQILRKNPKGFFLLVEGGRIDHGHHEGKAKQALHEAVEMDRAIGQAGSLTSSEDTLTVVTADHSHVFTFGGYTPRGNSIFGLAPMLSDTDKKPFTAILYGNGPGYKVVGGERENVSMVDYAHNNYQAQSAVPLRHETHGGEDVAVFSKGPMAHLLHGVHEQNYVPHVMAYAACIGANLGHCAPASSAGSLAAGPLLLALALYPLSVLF
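Control set: EDTA negative control, DMSO positive control / Assay system: human TNAP / Quantity: TNAP 1/800 final / Evaluation: TNAP activation factor scaled between EDTA and DMSO control wells / Measured by: luminescent substrate turnover signal / Compound dosing: one dose, 20 µM / Times: 30 min enzyme reaction at room temperature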
bCat KO growth: beta-catenin-lacking colon tumor cell growth suppression; HCT116 beta-catenin knockout viability, CellTiter-Glo, 60 h; active compounds read low; viability, % at 10 µM; 140,000 compounds, 1.5% hits;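 active means viability at or under a set limit, the compound median less 4 SD, cut at about 6% in these data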;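 further: 0% = Hyamine 1622 control at 20 µM and 100% = untreated cell control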
PTEN del growth: growth suppressors of cells with PTEN tumor suppressor deletion | HCT116 PTEN-null viability, CellTiter-Glo, 60 h; active compounds read low | AID 827 | viability, % at 10 µM | 140,000 compounds, 1.2% hits;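 active means viability at or below a set limit, 4 SD under the median of all tested compounds, cut at about 3.7% in these data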;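 further: PTEN knockout HCT116 line with beta catenin targeted HCT116 as companion control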
TNAP inh hiacc: TNAP (human) inhibition, high acceptor; P05186; purified TNAP, CDP-star luminescence, 1 M DEA; inhibition, % at 20 µM; 200,000 compounds, 0.03% hits; AID 1135;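 active means over 50% inhibition of tissue-nonspecific alkaline phosphatase at 20 µM in the single-dose screen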;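 further: plate controls were DMSO wells for no effect and EDTA-quenched wells as full inhibition for full effect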
TNAP inh no acc: TNAP (human) inhibition, acceptor-free conditions. P05186. purified TNAP, CDP-star luminescence, 30 min. inhibition, % at 20 µM. 200,000 compounds, 0.26% hits;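 active means tissue-nonspecific alkaline phosphatase inhibition above about 50% at 20 µM in the single-dose screen, limit read from the data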;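 further: 0% = DMSO negative control and 100% = EDTA positive control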
L major viab: reduces viability of Leishmania major promastigotes | resazurin fluorescence viability | inhibition, % at 10 µM | 200,000 compounds, 9% hits | AID 1063; in the data active means inhibition above about 50%;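 further: promastigotes grown with compound for 44 hours at 28 °C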
Active calls of the source: *; x = no result shown.

SMILES	TNAP act hi DEA	bCat KO growth	PTEN del growth	TNAP inh hiacc	TNAP inh no acc	L major viab
Cc1ccc(-c2nc(NCCN3CCOCC3)c3ccccc3n2)cc1	1	11.9	16.9	-4.4	-11.3	80.7*
CCC1CCCCN1S(=O)(=O)c1ccc(C(=O)Nc2nnc(-c3cccs3)o2)cc1 (centres undefined)	1	13.2	10.8	1.6	-7.2	99.2*
CCc1ccccc1NC(=O)CN(C)C(=O)CSc1nnc(Nc2cccc(C)c2)s1	1	85.2	89.2	-3.1	-0.9	-2.1
O=C(c1ccccc1F)N1CCC(N2CCCCCC2)CC1	1	90.3	103.4	-1.2	-7.9	72.8*
CCOC(=O)N1CCC(Nc2c(NCCCN3CCN(C4CCCCC4)CC3)c(=O)c2=O)CC1	1	x	x	-1.7	-14.6	-5.1
Cc1ccc(Nc2nnc(SCC(=O)Nc3cccnc3Cl)s2)cc1C	1.1	72.6	78.1	-6.2	-15.0	82.9*
O=C(CN1CCCCC1)Nc1ccc(S(=O)(=O)N2CCCCCC2)cc1	1.1	79.7	90.7	-5.2	-10.4	7.8
Cc1ccc(-c2nc3ccccc3[nH]2)cc1NC(=O)c1sc2cc(Cl)ccc2c1Cl	1	100.9	101.9	-0.5	-2.5	36.3
COC(=O)C(CO)NC(=O)C(C)NC(=O)CNC(=O)OCc1ccccc1 (centres undefined)	1	x	x	-0.2	-5.4	-7.2
CC(C)(C)c1ccccc1NC(=O)Cn1c(=O)cnc2ccccc21	1	88.6	94.8	-3.5	-4.4	54.9*
CC(C)CCc1noc(CN(C)CC2CCN(Cc3ccccc3)CC2)n1	1.1	x	x	-8.2	-6.0	82.7*
c1ccc(Cn2c(CNc3nc4ccccc4n3CCN3CCOCC3)nc3ccccc32)cc1	1.1	72.3	70.8	-7.5	-43.2	58.5*
O=C(Cc1cccs1)NNC(=O)C12CC3CC(CC(C3)C1)C2	1	x	x	-2.8	-72.3	-5.8
Fc1ccc(-c2[nH]ncc2-c2nnnn2-c2ccccc2)c(F)c1	0.9	85.7	88.7	5.7	84.3*	3.3
CC(C)(C)NC(=O)CCN(/N=C/c1ccc([N+](=O)[O-])o1)C1=NS(=O)(=O)c2ccccc21	0.9	60.3	59.7	12.3	-8.5	99.5*
O=C1c2ccccc2OC2(C=Cc3ccccc3O2)N1Cc1ccccc1 (centres undefined)	1	17.1	21.8	-3.5	-17.3	23.9
COc1ccc(/C=N/Nc2nc(Nc3ccccc3)nc(N3CCCCC3)n2)c(OC)c1	1	97.3	88.4	-0.9	-7.4	99.5*
COc1cccc(C(=O)COC(=O)c2ccc(NC(C)=O)cc2)c1	1	97.3	96.8	-4.3	-9.0	80.6*
CCCCCCc1cc2cc(C(=O)NC)c(=N)oc2cc1O	1.1	9.0	4.0	-9.7	-19.5	57.6*
Cn1c(-c2ccc3c(c2)OCO3)cnc1NCc1ccc(Cl)cc1	1	69.8	63.1	-2.7	-9.2	92.1*
COc1ccc(-c2nc(-c3ccccn3)nc(N3CCN(C)CC3)c2C#N)cc1	1	x	x	-2.1	-11.2	11.1
COc1cccc(CN2CCN(Cc3ccc4c(c3)OCCO4)CC2CCO)c1 (centres undefined)	1	x	x	-1.3	-1.8	69.7*
CN(C)CCNC(=S)Nc1ccc(Br)cc1	1	94.5	94.1	-0.8	-12.5	-4.2
CC(C)(C)N1CSC(=S)N(Cc2ccccc2)C1	1.1	x	x	-6.0	-14.0	90.9*
C/C(=N\NC(=O)CSc1nc(C)cc(C)n1)c1cccc([N+](=O)[O-])c1	1	90.2	97.0	0.3	-6.8	-2.6
SMILES	TNAP act hi DEA	bCat KO growth	PTEN del growth	TNAP inh hiacc	TNAP inh no acc	L major viab
Cc1ccc(S(=O)(=O)N2CCCCC2)cc1NC(=O)COC(=O)c1ccc2c(c1)OCO2	1	93.9	91.7	2.8	-17.1	-1.3
COc1ccc(C2CC(c3ccc(Br)cc3)=NN2C(=S)Nc2ccccc2)cc1 (centres undefined)	1	x	x	0.2	-0.1	79.0*
COc1ccc(C=C(c2nc3ccccc3s2)c2nc3ccccc3s2)cc1O	1	25.1	23.5	0.0	-32.7	99.2*
COC(=O)c1ccc(NC(=O)Cc2ccccc2)cc1	1	92.9	83.6	-0.8	-9.5	76.2*
CCCNC(=S)Nc1cccc(C(F)(F)F)c1	1	87.4	91.2	-4.8	-9.1	71.3*
COc1cc(OC)cc(C(=O)N[C@H](C(=O)Nc2cc(C)cc(C)c2)C(C)C)c1	1	x	x	-3.2	-7.4	4.6
COCC1CCN(Cc2cn[nH]c2-c2ccc(OC)cc2F)C1 (centres undefined)	1	x	x	-2.7	73.9*	-0.9
O=C1N/C(=N\N=C\c2cccs2)SC1Cc1ccc(Cl)c(Cl)c1 (centres undefined)	1	x	x	-1.2	-14.6	10.6
Cc1ccc(CN2CCN(Cc3ccc(-n4cccn4)cc3C)CC2CCO)cc1 (centres undefined)	1	x	x	-1.2	-5.2	21.0
COc1ccc(NC(=O)/C(Cl)=C(/Cl)S(=O)Cc2ccccc2)cn1 (centres undefined)	1	1.5*	1.5*	-2.3	-9.4	100.5*
O=C(N/N=C/c1ccccc1)c1ccc(OCc2ccccc2)cc1	1	x	x	-3.1	-18.7	-1.1
O=C(COC(=O)c1cc(Br)ccc1O)Nc1cc(S(=O)(=O)N2CCCC2)ccc1Cl	1	x	x	-2.0	-3.2	3.2
COc1ccc(CCNc2ccc(S(=O)(=O)N3CCCC3)cc2[N+](=O)[O-])cc1	0.9	85.0	80.1	7.9	-5.3	-1.7
O=C(Cn1cnc([N+](=O)[O-])n1)N/N=C/c1ccc(O)cc1O	1	x	x	2.2	-122.4	-2.5
Cc1ccc(C)c(NC(=S)N(Cc2ccco2)C(C)c2cccs2)c1 (centres undefined)	1.1	x	x	-7.2	-12.8	63.2*
C#CCNC(=O)C1=C[C@H](c2ccc(C(F)(F)F)cc2)C[C@H](OCc2ccc(CO)cc2)O1	1	x	x	0.3	-0.3	5.3
Cc1ccc2nc(N(CCN(C)C)C(=O)/C=C/c3cccs3)sc2c1	1	78.3	79.5	-2.8	-5.5	83.3*
CC(C)c1nc2ccc(NC(=O)C34CC5CC(CC(C5)C3)C4)cc2[nH]1	1	55.8	69.3	3.9	-2.2	48.4
COc1ccc(NS(=O)(=O)c2ccc3nc(COc4cccc5ccccc45)[nH]c3c2)cc1	1	44.3	38.7	-2.2	-60.8	95.2*
Cc1ccc(OCC(O)Cn2c3ccccc3c3ccccc32)cc1 (centres undefined)	1	66.1	57.5	-1.7	-3.4	-2.4
OC(COc1ccc2cc(Br)ccc2c1)CN1CCN(c2ccccn2)CC1 (centres undefined)	1	74.8	78.0	-0.3	-1.5	-0.8
CCn1c(=O)c(=O)[nH]c2cc(C(=O)NCC3CCCCC3)ccc21	1	105.1	101.8	0.9	-5.0	68.5*
Cc1cc(Br)ccc1SCC(=O)OCC(=O)NC1CCCC1	1	x	x	-3.5	-5.5	-4.8
COc1cccc(CNc2nc3ccccc3n2CCN2CCCCC2)c1OC	1.1	54.2	58.4	-9.1	-5.2	99.8*
